Measured values: ChEMBL document CHEMBL1153955, “Indolylarylsulfones bearing natural and unnatural amino acids. Discovery of potent inhibitors of HIV-1 non-nucleoside wild type and resistant mutant strains reverse transcriptase and coxsackie B4 virus” (J Med Chem, 2009)

Key:
[1] = Cytotoxicity against human HEL cells assessed as drug level causing microscopically detectable alteration of normal cell morphology after 3 days; assay type: cell-based
[2] = test system: Coxsackievirus B4; assay: Antiviral activity against Coxsackievirus B4 in human HeLa cells assessed as protection against virus-induced cytopathicity; assay type: functional, organism-based; details: Enterovirus B
Summary of the method: (§1)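 Confluent cell monolayers inoculated with 100 CCID₅₀ virus. After 1-2 h adsorption, residual virus removed and cultures incubated with varying compound concentrations. Cytopathicity scored once it reached completion in untreated infected controls. EC₅₀ = dose reducing virus-induced cytopathogenicity by 50%.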

[3] = test system: Human immunodeficiency virus 1; assay: Antiviral activity against HIV1 with reverse transcriptase L100I mutation in human CEM cells assessed as protection against virus-induced cytopathicity; assay type: functional, organism-based; details: Human immunodeficiency virus 1, CCRF-CEM
Summary of the method: (§2)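 CEM cells (~3 × 10⁵ cells/mL) were infected with ~100 CCID₅₀ virus per mL and seeded with serial compound dilutions. After 4 days at 37 °C, syncytium (giant cell) formation was scored microscopically. EC₅₀ is the concentration giving 50% protection against virus cytopathicity.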

[4] = test system: Vesicular stomatitis virus; assay: Antiviral activity against VSV in human HeLa cells assessed as protection against virus-induced cytopathicity; assay type: functional, organism-based
[5] = molecular target: Human immunodeficiency virus type 1 reverse transcriptase (Human immunodeficiency virus 1, UniProt Q72547); assay: Inhibition of HIV1 reverse transcriptase p66/p51; details: read-out: IC50
[6] = Antiproliferative activity against human Molt4/C8 cells after 3 days; assay type: cell-based; details: MOLT-4, 72 h
Summary of the method: (§3)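 Cells seeded at 5 × 10⁴ to 7.5 × 10⁴ cells/200 µL with or without serial compound dilutions; incubated at 37 °C for 2 days (L1210) or 3 days (Molt4/C8, CEM). Cell numbers counted with a Coulter counter. CC₅₀ = concentration reducing proliferation by 50% versus untreated controls, read from plots of cell number (% of control) against concentration. Means of at least two independent experiments.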

[7] = test system: Influenza B virus; assay: Antiviral activity against influenza B virus in MDCK cells assessed as reduction of virus-induced cytopathicity by MTS method; assay type: functional, organism-based
[8] = Cytotoxicity against MDCK cells by MTS assay; assay type: cell-based, Canis lupus familiaris; details: dog
[9] = test system: Human immunodeficiency virus 1; assay: Antiviral activity against HIV1 3B in human CEM cells assessed as protection against virus-induced cytopathicity after 4 days; assay type: functional, organism-based; details: Human immunodeficiency virus 1, 3B, CCRF-CEM, 96 h
Summary of the method: (§4)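 CEM cells (~3 × 10⁵ cells/mL) infected with ~100 CCID₅₀ per mL of HIV-1 (IIIB) or HIV-2 (ROD), then seeded into wells containing compound dilutions. After 4 days at 37 °C, syncytium (giant cell) formation was examined microscopically. EC₅₀ = concentration protecting CEM cells from HIV cytopathicity by 50%.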

[10] = test system: Human immunodeficiency virus 1; assay: Antiviral activity against HIV1 with reverse transcriptase Y181C mutation in human CEM cells assessed as protection against virus-induced cytopathicity; assay type: functional, organism-based; details: Human immunodeficiency virus 1, CCRF-CEM; summary of the method: as §2
[11] = Cytotoxicity against feline CRFK cells by MTS assay; assay type: cell-based, Felis catus; details: cat
[12] = test system: Human immunodeficiency virus 1; assay: Antiviral activity against HIV1 with reverse transcriptase K103N mutation in human CEM cells assessed as protection against virus-induced cytopathicity; assay type: functional, organism-based; details: Human immunodeficiency virus 1, CCRF-CEM; summary of the method: as §2
[13] = test system: L1210; assay: Antiproliferative activity against mouse L1210 cells after 2 days; assay type: cell-based; details: L1210, 48 h; summary of the method: as §3
[14] = test system: Influenza A virus H3N2; assay: Antiviral activity against influenza H3N2 virus in MDCK cells assessed as reduction of virus-induced cytopathicity by MTS method; assay type: functional, organism-based
[15] = test system: Sindbis virus; assay: Antiviral activity against Sindbis virus in african green monkey Vero cells assessed as protection against virus-induced cytopathicity; assay type: functional, organism-based; summary of the method: as §1
[16] = test system: Coxsackievirus B4; assay: Antiviral activity against Coxsackievirus B4 in african green monkey Vero cells assessed as protection against virus-induced cytopathicity; assay type: functional, organism-based; details: Enterovirus B; summary of the method: as §1
[17] = test system: Influenza A virus H3N2; assay: Antiviral activity against influenza H3N2 virus in MDCK cells assessed as reduction of virus-induced cytopathicity by visual cytopathic effect scoring method; assay type: functional, organism-based
[18] = molecular target: Human immunodeficiency virus type 1 reverse transcriptase (Human immunodeficiency virus 1, UniProt Q72547, K103N); assay: Inhibition of HIV1 reverse transcriptase p66/p51 K103N mutant; details: read-out: IC50
Summary of the method: (§5)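 Substrate was 0.5 µg poly(rA)/oligo(dT) 10:1 (0.3 µM 3′-OH ends) with 10 µM [³H]dTTP, at 37 °C. Acid-precipitable radioactivity was counted on GF/C filters after TCA washes.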

[19] = Cytotoxicity against MDCK cells assessed as drug level causing microscopically detectable alteration of normal cell morphology; assay type: cell-based, Canis lupus familiaris; details: dog
[20] = test system: Punta Toro virus; assay: Antiviral activity against Punta Toro virus in african green monkey Vero cells assessed as protection against virus-induced cytopathicity; assay type: functional, organism-based; summary of the method: as §1
[21] = Cytotoxicity against african green monkey Vero cells assessed as drug level causing microscopically detectable alteration of normal cell morphology after 3 days; assay type: cell-based; details: chlorocebus sabaeus
Summary of the method: (§6)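 Serial compound dilutions added to confluent HeLa or Vero monolayers. MCC = minimum concentration causing microscopically detectable alteration of cell morphology after 3 days of incubation.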

[22] = test system: Human alphaherpesvirus 1; assay: Antiviral activity against thymidine kinase deficient and acyclovir resistant HSV1 KOS in human HEL cells assessed as protection against virus-induced cytopathicity; assay type: functional, organism-based; details: Human alphaherpesvirus 1, KOS
[23] = test system: CCRF-CEM; assay: Antiproliferative activity against human CEM cells after 3 days; assay type: cell-based; details: 72 h; summary of the method: as §3
[24] = molecular target: Human immunodeficiency virus type 1 reverse transcriptase (Human immunodeficiency virus 1, UniProt Q72547, Y181I); assay: Inhibition of HIV1 reverse transcriptase p66/p51 Y181I mutant; details: read-out: IC50; summary of the method: as §5
[25] = test system: Human alphaherpesvirus 1; assay: Antiviral activity against HSV1 KOS in human HEL cells assessed as protection against virus-induced cytopathicity; assay type: functional, organism-based; details: Human alphaherpesvirus 1, KOS
[26] = test system: Human immunodeficiency virus 1; assay: Antiviral activity against HIV1 with reverse transcriptase Y188L mutation in human CEM cells assessed as protection against virus-induced cytopathicity; assay type: functional, organism-based; details: Human immunodeficiency virus 1, CCRF-CEM; summary of the method: as §2
[27] = test system: Felid alphaherpesvirus 1; assay: Antiviral activity against Feline herpesvirus in feline […] cells assessed as inhibition of virus-induced cytopathicity; assay type: functional, organism-based
[28] = Cytotoxicity against human HeLa cells assessed as drug level causing microscopically detectable alteration of normal cell morphology after 3 days; assay type: cell-based; summary of the method: as §6
[29] = test system: Vaccinia virus; assay: Antiviral activity against Vaccinia virus Lederle in human HEL cells assessed as protection against virus-induced cytopathicity; assay type: functional, organism-based; details: Orthopoxvirus vaccinia
[30] = test system: Influenza A virus; assay: Antiviral activity against influenza H1N1 virus in MDCK cells assessed as reduction of virus-induced cytopathicity by visual cytopathic effect scoring method; assay type: functional, organism-based
[31] = test system: Human alphaherpesvirus 2; assay: Antiviral activity against HSV2 G in human HEL cells assessed as protection against virus-induced cytopathicity; assay type: functional, organism-based; details: Human alphaherpesvirus 2, strain G; summary of the method: as §1
[32] = molecular target: Human immunodeficiency virus type 1 reverse transcriptase (Human immunodeficiency virus 1, UniProt Q72547, L100I); assay: Inhibition of HIV1 reverse transcriptase p66/p51 L100I mutant; details: read-out: IC50; summary of the method: as §5
[33] = test system: Influenza B virus; assay: Antiviral activity against influenza B virus in MDCK cells assessed as reduction of virus-induced cytopathicity by visual cytopathic effect scoring method; assay type: functional, organism-based
[34] = test system: Respiratory syncytial virus; assay: Antiviral activity against RSV Long in human HeLa cells assessed as protection against virus-induced cytopathicity; assay type: functional, organism-based; summary of the method: as §1
[35] = test system: Mammalian orthoreovirus 1; assay: Antiviral activity against Reovirus 1 in african green monkey Vero cells assessed as protection against virus-induced cytopathicity; assay type: functional, organism-based; details: Mammalian orthoreovirus 1, Vero; summary of the method: as §1
[36] = test system: Human immunodeficiency virus 1; assay: Antiviral activity against HIV1 with reverse transcriptase Y181I mutation in human CEM cells assessed as protection against virus-induced cytopathicity; assay type: functional, organism-based; details: Human immunodeficiency virus 1, CCRF-CEM; summary of the method: as §2
[37] = test system: Feline coronavirus; assay: Antiviral activity against Feline coronavirus in feline […] cells assessed as inhibition of virus-induced cytopathicity; assay type: functional, organism-based; details: Alphacoronavirus 1
[38] = test system: Human immunodeficiency virus 2; assay: Antiviral activity against HIV2 ROD in human CEM cells assessed as protection against virus-induced cytopathicity after 4 days; assay type: functional, organism-based; details: Human immunodeficiency virus 2, ROD, CCRF-CEM, 96 h; summary of the method: as §4
[39] = test system: Human respirovirus 3; assay: Antiviral activity against Parainfluenza virus type 3 in african green monkey Vero cells assessed as protection against virus-induced cytopathicity; assay type: functional, organism-based; details: Human respirovirus 3, Vero; summary of the method: as §1
[40] = test system: Vesicular stomatitis virus; assay: Antiviral activity against VSV in human HEL cells assessed as protection against virus-induced cytopathicity; assay type: functional, organism-based
[41] = test system: Influenza A virus; assay: Antiviral activity against influenza H1N1 virus in MDCK cells assessed as reduction of virus-induced cytopathicity by MTS method; assay type: functional, organism-based; details: Influenza A virus, H1N1, MDCK

Cc1cc(C)cc(S(=O)(=O)c2c(C(=O)NCCS(N)(=O)=O)[nH]c3ccc(Cl)cc23)c1
MCC at 72 h [1]: 20 µM | EC50 [2]: > 4 µM | IC50 [3]: 0.0012 µM | EC50 [4]: > 4 µM | IC50 [5]: 0.0004 µM | IC50 [6]: 12 µM | EC50 [7]: > 4 µM | CC50 [8]: 7.9 µM | EC50 [9]: 0.0014 µM | IC50 [10]: 0.23 µM | CC50 [11]: 8.5 µM | IC50 [12]: 0.04 µM | IC50 [13]: 20 µM | EC50 [14]: > 4 µM | EC50 [15]: 20 µM | EC50 [16]: 9 µM | EC50 [17]: > 4 µM | IC50 [18]: 0.584 µM | MCC [19]: 20 µM | EC50 [20]: 20 µM | MCC at 72 h [21]: 100 µM | EC50 [22]: > 4 µM | IC50 [23]: 14 µM | IC50 [24]: > 40 µM | EC50 [25]: > 4 µM | IC50 [26]: > 1 µM | EC50 [27]: > 4 µM | MCC at 72 h [28]: 20 µM | EC50 [29]: > 4 µM | EC50 [30]: > 4 µM | EC50 [31]: > 4 µM | IC50 [32]: 0.025 µM | EC50 [33]: > 4 µM | EC50 [34]: > 4 µM | EC50 [35]: 20 µM | IC50 [36]: > 1 µM | EC50 [37]: > 4 µM | EC50 [38]: > 10 µM | EC50 [39]: > 20 µM | EC50 [40]: > 4 µM | EC50 [41]: > 4 µM
